# Columns and labels:
# [1] = test system: Clostridium perfringens; assay: Antimicrobial activity against Clostridium perfringens assessed as percent resistant isolates after 48 hrs by agar dilution method; format: functional
# [2] = test system: Clostridium perfringens; assay: Antimicrobial activity against Clostridium perfringens assessed as percent resistant isolates after 48 hrs by agar dilution method in presence of 4 ug/ml beta-lactamase inhibitor Tazobactam; format: functional
# Procedure, shortened: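 CLSI agar dilution on recent Korean clinical anaerobe isolates. Inoculum 10^5 CFU per spot by replicator. Plates incubated in an anaerobic chamber at 37°C for 48 h. For piperacillin plus tazobactam, tazobactam was held constant at 4 μg/ml. Resistance and susceptibility rates derived from MICs.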
Compound,Activity [1],Activity [2]
O=C(N[C@H](CO)[C@H](O)c1ccc([N+](=O)[O-])cc1)C(Cl)Cl [CHLORAMPHENICOL],0%,
CCN1CCN(C(=O)N[C@@H](C(=O)N[C@@H]2C(=O)N3[C@@H]2SC(C)(C)[C@@H]3C(=O)O)c2ccccc2)C(=O)C1=O [PIPERACILLIN],0%,0%
CO[C@@]1(NC(=O)C2SC(=C(C(N)=O)C(=O)O)S2)C(=O)N2C(C(=O)O)=C(CSc3nnnn3C)CS[C@@H]21 (some centres undefined) [CEFOTETAN],0%,
Cc1ncc([N+](=O)[O-])n1CCO [METRONIDAZOLE],0%,
CO[C@@]1(NC(=O)Cc2cccs2)C(=O)N2C(C(=O)O)=C(COC(N)=O)CS[C@@H]21 [CEFOXITIN],0%,
C[C@@H](O)[C@H]1C(=O)N2C(C(=O)O)=C(SCCNC=N)C[C@H]12 [IMIPENEM ANHYDROUS],0%,
CCC[C@@H]1C[C@@H](C(=O)N[C@@H]([C@H]2O[C@H](SC)[C@H](O)[C@@H](O)[C@H]2O)[C@H](C)Cl)N(C)C1 [CLINDAMYCIN],7%,
C[C@@H](O)[C@H]1C(=O)N2C(C(=O)O)=C(S[C@@H]3CN[C@H](C(=O)N(C)C)C3)[C@H](C)[C@H]12 [MEROPENEM],0%,
